pIC50: −log10 of the molar value.
Tests used:
[1] = Half life in rat at 5 mg/kg, po; format: ADME, organism-based; parameters: dose 5 mg/kg, route oral; conditions: in vivo
[2] = molecular target: T1, Leucine-rich repeat serine/threonine-protein kinase 2 (Homo sapiens, UniProt Q5S007); assay: Inhibition of LRRK2 in human PBMCs by ActivX KiNativ method
Rattus norvegicus [3] = assay: Volume of distribution at steady state in rat at 5 mg/kg, po; format: ADME, organism-based; parameters: dose 5 mg/kg, route oral; conditions: in vivo
Rattus norvegicus [4] = assay: fAUC in Wistar Han rat at 20 mg/kg, po bid for 14 days; format: ADME, organism-based; parameters: dose 20 mg/kg, route oral; conditions: in vivo, 336 h
Method in brief: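 Wistar Han rats dosed orally twice daily in 10% propylene glycol/20% PEG400/methylcellulose vehicle. Unbound plasma exposure measured on days 1 and 11.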

Canis familiaris = assay: Volume of distribution at steady state in dog at 5 mg/kg, po; format: ADME, organism-based, Canis lupus familiaris; parameters: dose 5 mg/kg, route oral; conditions: in vivo
[5] = molecular target: T1, Leucine-rich repeat serine/threonine-protein kinase 2; assay: Inhibition of full length LRRK2 (unknown origin) expressed in HEK293 cells assessed as reduction in S935 phosphorylation incubated for 90 mins by ELISA method; format: cell-based
Rattus norvegicus [6] = assay: Toxicity in Wistar Han rat assessed as changes in electrolytes levels at 6 to 60 mg/kg, po bid for 14 days; format: organism-based; parameters: dose 6-60 mg/kg, route oral; conditions: in vivo, 336 h
Method in brief: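 Wistar Han rats (200–300 g, 8–11 weeks) dosed by oral gavage twice daily for 14 days. Vehicle: 10% propylene glycol/20% PEG400/70% methylcellulose solution. RBC parameters, electrolytes, food consumption, body weight, clinical chemistry and urinary biomarkers recorded.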

[7] = Oral bioavailability in dog at 5 mg/kg; format: ADME, organism-based, Canis lupus familiaris; conditions: in vivo
[8] = AUC in non-human primate at 5 mg/kg, po; format: ADME, organism-based; parameters: dose 5 mg/kg, route oral; conditions: monkey, plasma

T1 sequence (Q5S007 whole entry): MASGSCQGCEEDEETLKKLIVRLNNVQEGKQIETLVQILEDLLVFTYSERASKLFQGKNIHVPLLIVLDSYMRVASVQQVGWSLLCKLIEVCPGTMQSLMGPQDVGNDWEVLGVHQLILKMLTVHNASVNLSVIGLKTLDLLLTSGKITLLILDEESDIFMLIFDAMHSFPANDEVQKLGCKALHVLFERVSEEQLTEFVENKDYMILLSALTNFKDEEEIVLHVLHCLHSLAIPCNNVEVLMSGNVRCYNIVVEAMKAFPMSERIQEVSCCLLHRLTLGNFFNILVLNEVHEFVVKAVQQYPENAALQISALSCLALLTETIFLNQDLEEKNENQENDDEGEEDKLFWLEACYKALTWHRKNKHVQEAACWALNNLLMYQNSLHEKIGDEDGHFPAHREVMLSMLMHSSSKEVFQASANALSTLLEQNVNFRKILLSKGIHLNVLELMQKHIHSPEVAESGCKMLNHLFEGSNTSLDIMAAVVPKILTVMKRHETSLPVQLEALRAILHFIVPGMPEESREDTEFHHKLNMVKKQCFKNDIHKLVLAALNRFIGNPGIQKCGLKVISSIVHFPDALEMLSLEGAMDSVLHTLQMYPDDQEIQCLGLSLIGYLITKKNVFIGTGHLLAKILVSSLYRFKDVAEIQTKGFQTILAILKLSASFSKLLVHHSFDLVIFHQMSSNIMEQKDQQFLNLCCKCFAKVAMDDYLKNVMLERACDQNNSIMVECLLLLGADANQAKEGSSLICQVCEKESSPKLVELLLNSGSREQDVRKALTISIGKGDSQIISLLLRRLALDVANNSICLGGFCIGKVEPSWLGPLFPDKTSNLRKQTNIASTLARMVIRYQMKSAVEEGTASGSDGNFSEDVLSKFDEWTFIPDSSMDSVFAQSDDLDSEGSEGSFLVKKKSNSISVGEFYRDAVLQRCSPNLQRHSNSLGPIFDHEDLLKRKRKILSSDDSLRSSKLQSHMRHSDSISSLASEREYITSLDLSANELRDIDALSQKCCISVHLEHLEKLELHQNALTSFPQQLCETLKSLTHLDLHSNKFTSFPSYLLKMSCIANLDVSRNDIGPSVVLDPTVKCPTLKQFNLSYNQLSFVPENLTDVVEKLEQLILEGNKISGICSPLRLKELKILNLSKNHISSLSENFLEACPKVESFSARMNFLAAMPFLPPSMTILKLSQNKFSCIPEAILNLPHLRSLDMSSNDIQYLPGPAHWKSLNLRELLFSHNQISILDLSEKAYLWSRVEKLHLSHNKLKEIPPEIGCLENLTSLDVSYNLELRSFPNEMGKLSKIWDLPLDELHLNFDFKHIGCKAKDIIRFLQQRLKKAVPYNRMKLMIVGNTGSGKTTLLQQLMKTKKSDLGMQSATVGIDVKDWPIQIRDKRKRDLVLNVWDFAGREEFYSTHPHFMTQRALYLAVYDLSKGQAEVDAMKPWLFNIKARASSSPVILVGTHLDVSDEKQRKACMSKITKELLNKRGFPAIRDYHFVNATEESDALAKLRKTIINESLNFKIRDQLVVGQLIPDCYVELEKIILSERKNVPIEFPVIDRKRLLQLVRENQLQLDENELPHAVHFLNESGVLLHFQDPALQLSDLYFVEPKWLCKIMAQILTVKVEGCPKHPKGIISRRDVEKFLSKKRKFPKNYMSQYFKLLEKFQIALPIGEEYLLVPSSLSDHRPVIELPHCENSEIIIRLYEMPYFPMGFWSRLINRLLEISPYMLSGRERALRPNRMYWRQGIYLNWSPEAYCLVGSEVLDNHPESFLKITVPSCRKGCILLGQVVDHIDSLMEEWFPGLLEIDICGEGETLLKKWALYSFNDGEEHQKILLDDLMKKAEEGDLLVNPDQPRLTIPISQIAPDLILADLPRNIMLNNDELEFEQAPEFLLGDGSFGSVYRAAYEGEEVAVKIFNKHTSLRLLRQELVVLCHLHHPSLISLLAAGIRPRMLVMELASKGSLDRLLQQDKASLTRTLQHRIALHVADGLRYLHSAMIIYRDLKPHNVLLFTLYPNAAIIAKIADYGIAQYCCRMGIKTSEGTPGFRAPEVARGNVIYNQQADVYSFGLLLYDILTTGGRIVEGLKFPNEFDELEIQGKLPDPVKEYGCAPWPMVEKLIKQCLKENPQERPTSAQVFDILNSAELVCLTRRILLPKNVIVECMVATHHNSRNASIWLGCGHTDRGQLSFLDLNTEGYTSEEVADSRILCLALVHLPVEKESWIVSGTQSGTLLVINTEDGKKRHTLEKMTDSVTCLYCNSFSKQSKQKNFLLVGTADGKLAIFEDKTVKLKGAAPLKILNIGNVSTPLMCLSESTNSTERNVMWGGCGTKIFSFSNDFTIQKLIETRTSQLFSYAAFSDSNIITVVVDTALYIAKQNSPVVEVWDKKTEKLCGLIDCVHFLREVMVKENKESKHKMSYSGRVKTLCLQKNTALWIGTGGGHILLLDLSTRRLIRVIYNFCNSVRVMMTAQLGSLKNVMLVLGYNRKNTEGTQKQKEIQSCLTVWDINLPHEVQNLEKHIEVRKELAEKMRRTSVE

## N#Cc1cccc(-c2c[nH]c3ncnc(N4CCOCC4)c23)c1
[1]
  half-life: 6.22 h
[2]
  pIC50: 7.82
Rattus norvegicus [3]
  Vdss: 1.83 L/kg
Rattus norvegicus [4]
  fAUC: 4.14 µM·h
Canis familiaris
  Vdss: 0.92 L/kg
[5]
  pIC50: 7.60
Rattus norvegicus [6]
  Activity: Non-toxic
[7]
  bioavailability: 0.6%
[8]
  AUC: 78 ng·h/mL

Source: ChEMBL document CHEMBL3393009 (J Med Chem, 2015)
